Measured values from ChEMBL document CHEMBL1139315, “Search for new pharmacophores for antimalarial activity. Part II: synthesis and antimalarial activity of new 6-ureido-4-anilinoquinazolines” (Bioorg Med Chem, 2009).
In brackets after ≈: the same amount, converted by molar mass.

Tests used:
Plasmodium falciparum [1] = experiment: Antimalarial activity after 72 hrs against chloroquine-sensitive Plasmodium falciparum 3D7 infected erythrocytes by MSF assay; format: functional, organism-based; conditions: 3D7, 72 h
Procedure, shortened: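 P. falciparum 3D7 kept in RPMI with gentamicin 40 µg/mL, Fungizone 0.25 µg/mL and 10% FBS (pH 7.2) at 37 °C under CO2. Twofold serial dilutions over seven concentrations, top 10–500 ng/mL, duplicate wells; 2.5% haematocrit, 0.5% parasitaemia; 72 h. SYBR Green I in lysis buffer (Tris pH 7.5, EDTA, saponin, Triton X-100), 1 h at room temperature, fluorescence read; IC50 by logit regression.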

Plasmodium falciparum [2] = experiment: Antimalarial activity as schizonticidal activity after 48 hrs against chloroquine-sensitive Plasmodium falciparum 3D7; format: functional; conditions: 3D7, 48 h
Procedure, shortened: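 3D7 ring stages synchronized with 5% sorbitol; 3% cell suspension at 1% parasitaemia added to duplicate wells of diluted compound (DMSO stock 5 mg/mL, diluted in RPMI). Incubated at 37 °C under CO2 for more than 40 h. Giemsa-stained thin smears counted by light microscopy; MIC = lowest concentration giving 100% inhibition of schizont maturation against untreated control.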

[3] = Selectivity index, ratio of CC50 for african green monkey (Cercopithecus aethiops) Vero C1008 cells to IC50 for chloroquine-sensitive Plasmodium falciparum 3D7; format: functional
Procedure, shortened: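 Vero C1008 cells exposed to serially diluted compound, highest 100 µg/mL, for 72 h; MTT read-out; CC50 = concentration killing 50% of cells. SI = CC50/IC50, with IC50 from the SYBR Green I assay on 3D7.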

Plasmodium yoelii = experiment: Antimalarial activity as reduced parasitaemia against chloroquine-resistant Plasmodium yoelii infected Swiss mice (Mus musculus) at 100 mg/kg peroral dose for 4 days; format: functional; parameters: scale not given: the % may be the effect or the level left; conditions: route oral
[4] = tested on: Plasmodium yoelii nigeriensis; experiment: (§1) Antimalarial activity as reduced parasitaemia against Plasmodium yoelii nigeriensis MDR infected Swiss mice (Mus musculus) at 100 mg/kg peroral dose […]; format: functional; parameters: scale not given: the % may be the effect or the level left; conditions: route oral
Procedure, shortened: (§2)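 Swiss mice (25 g, either sex), five per group, infected with 1 × 10^6 parasitized cells on day 0. Aqueous suspension given orally from day 0 to day 4; vehicle-only group as control. Parasitaemia read from tail-vein thin blood smears, reported as mean % parasitaemia on day 4 and day 7.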

[5] = tested on: Plasmodium yoelii nigeriensis; experiment: Antimalarial activity as reduced parasitaemia against Plasmodium yoelii nigeriensis MDR infected Swiss mice (Mus musculus) at 100 mg/kg peroral dose for 4 days; format: functional; parameters: scale not given: the % may be the effect or the level left; conditions: route oral; procedure, shortened: as §2
[6] = tested on: Plasmodium yoelii nigeriensis; experiment: as §1; format: functional; parameters: scale not given: the % may be the effect or the level left; conditions: route oral; procedure, shortened: as §2; remark: listed apart in the source
Mus musculus = experiment: Toxicity against Plasmodium yoelii nigeriensis MDR infected Swiss mice (Mus musculus) assessed as death at 100 mg/kg, perorally; format: organism-based; parameters: dose 100 mg/kg, route oral; conditions: in vivo, po

Row | Compound | MIC (Plasmodium falciparum [2]) [µg/mL] | other results
1 | COc1ccc(Nc2ncnc3ccc(NC(=O)Nc4ccc(C)c(Cl)c4)cc23)cc1 | 0.25 (≈ 0.576 µM) | IC50 (Plasmodium falciparum [1]): 0.05 µg/mL (≈ 0.115 µM); Ratio CC50/IC50 [3]: 114.9
2 | O=C(Nc1ccc(Br)cc1)Nc1ccc2ncnc(Nc3ccccc3)c2c1 | 0.25 (≈ 0.576 µM) | IC50 (Plasmodium falciparum [1]): 0.173 µg/mL (≈ 0.399 µM); Ratio CC50/IC50 [3]: 132.5
3 | O=C(Nc1ccc(Cl)cc1)Nc1ccc2ncnc(Nc3ccc(F)cc3)c2c1 | 0.5 (≈ 1.23 µM) | Activity (Plasmodium yoelii): 1.18%; Activity [4]: 9.38%
4 | COc1ccc(Nc2ncnc3ccc(NC(=O)Nc4ccc(Cl)cc4)cc23)cc1OC | 0.5 (≈ 1.11 µM) | –
5 | COc1cccc(Nc2ncnc3ccc(NC(=O)Nc4cccc(C#N)c4)cc23)c1 | 10 (≈ 24.4 µM) | –
6 | COc1cccc(Nc2ncnc3ccc(NC(=O)Nc4ccc(C(C)=O)cc4)cc23)c1 | > 10 | –
7 | Cc1ccc(Nc2ncnc3ccc(NC(=O)Nc4ccc(Cl)c(Cl)c4)cc23)cc1 | 1 (≈ 2.28 µM) | –
8 | O=C(Nc1ccc(Cl)c(C(F)(F)F)c1)Nc1ccc2ncnc(Nc3cccc(C(F)(F)F)c3)c2c1 | 0.25 (≈ 0.475 µM) | IC50 (Plasmodium falciparum [1]): 0.0023 µg/mL (≈ 0.00437 µM); Activity [5]: 10%; Activity [4]: 30.5%; Ratio CC50/IC50 [3]: 1194
9 | COc1cccc(Nc2ncnc3ccc(NC(=O)Nc4ccc(Cl)c(Cl)c4)cc23)c1 | 2 (≈ 4.4 µM) | –
10 | O=C(Nc1ccc(Cl)cc1)Nc1ccc2ncnc(Nc3cccc(Cl)c3)c2c1 | > 10 | –
11 | O=C(Nc1ccc(Cl)c(Cl)c1)Nc1ccc2ncnc(Nc3ccc(F)cc3)c2c1 | 10 (≈ 22.6 µM) | –
12 | CCN(CC)CCCC(C)Nc1ccnc2cc(Cl)ccc12 (centres undefined) [CHLOROQUINE] | 0.125 (≈ 0.391 µM) | –
13 | Cc1ccc(Nc2ncnc3ccc(NC(=O)Nc4ccc(C)c(Cl)c4)cc23)cc1 | 0.5 (≈ 1.2 µM) | Activity (Plasmodium yoelii): 3.38%; Activity [4]: 10.82%
14 | Cc1ccc(NC(=O)Nc2ccc3ncnc(Nc4cccc(F)c4)c3c2)cc1Cl | 0.25 (≈ 0.593 µM) | IC50 (Plasmodium falciparum [1]): 0.147 µg/mL (≈ 0.348 µM); Ratio CC50/IC50 [3]: 76.6
15 | COc1ccc(Nc2ncnc3ccc(NC(=O)Nc4ccc(Br)cc4)cc23)cc1OC | 0.5 (≈ 1.01 µM) | Activity [5]: 26.3%; Activity [4]: 26.5%
16 | Cc1ccc(NC(=O)Nc2ccc3ncnc(Nc4cccc(Cl)c4)c3c2)cc1Cl | 10 (≈ 22.8 µM) | –
17 | COc1cccc(Nc2ncnc3ccc(NC(=O)Nc4ccc(Br)cc4)cc23)c1 | 2 (≈ 4.31 µM) | –
18 | O=C(Nc1ccc(Cl)c(Cl)c1)Nc1ccc2ncnc(Nc3cccc(F)c3)c2c1 | 0.25 (≈ 0.565 µM) | IC50 (Plasmodium falciparum [1]): 0.0245 µg/mL (≈ 0.0554 µM); Ratio CC50/IC50 [3]: 221.5
19 | N#Cc1cccc(NC(=O)Nc2ccc3ncnc(Nc4ccccc4)c3c2)c1 | 0.5 (≈ 1.31 µM) | –
20 | O=C(Nc1ccc(Cl)cc1)Nc1ccc2ncnc(Nc3cccc(F)c3)c2c1 | 0.5 (≈ 1.23 µM) | Activity [6]: 99%; Activity [5]: 0%; Activity [4]: 0.03%
21 | Cc1ccc(Nc2ncnc3ccc(NC(=O)Nc4cccc(C#N)c4)cc23)cc1 | 10 (≈ 25.4 µM) | –

Row | Compound | MIC (Plasmodium falciparum [2]) [µg/mL] | other results
22 | Cc1ccc(Nc2ncnc3ccc(NC(=O)Nc4ccc(Cl)cc4)cc23)cc1 | 1 (≈ 2.48 µM) | IC50 (Plasmodium falciparum [1]): 0.0771 µg/mL (≈ 0.191 µM); Ratio CC50/IC50 [3]: 126.3
23 | O=C(Nc1ccc(Cl)cc1)Nc1ccc2ncnc(Nc3ccccc3)c2c1 | 1 (≈ 2.57 µM) | –
24 | Cc1ccc(NC(=O)Nc2ccc3ncnc(Nc4cccc(C(F)(F)F)c4)c3c2)cc1Cl | 10 (≈ 21.2 µM) | –
25 | O=C(Nc1ccc(Cl)c(Cl)c1)Nc1ccc2ncnc(Nc3ccccc3)c2c1 | 10 (≈ 23.6 µM) | –
26 | N#Cc1cccc(NC(=O)Nc2ccc3ncnc(Nc4cccc(Cl)c4)c3c2)c1 | 0.5 (≈ 1.21 µM) | –
27 | COc1ccc(Nc2ncnc3ccc(NC(=O)Nc4cccc(C(C)=O)c4)cc23)cc1 | 10 (≈ 23.4 µM) | –
28 | COc1cccc(Nc2ncnc3ccc(NC(=O)Nc4ccc(C)c(Cl)c4)cc23)c1 | 0.5 (≈ 1.15 µM) | –
29 | O=C(Nc1ccc(Br)cc1)Nc1ccc2ncnc(Nc3cccc(F)c3)c2c1 | 0.5 (≈ 1.11 µM) | –
30 | COc1ccc(Nc2ncnc3ccc(NC(=O)Nc4ccc(C)c(Cl)c4)cc23)cc1OC | 0.25 (≈ 0.539 µM) | IC50 (Plasmodium falciparum [1]): 0.0223 µg/mL (≈ 0.0481 µM); Ratio CC50/IC50 [3]: 449
31 | COc1ccc(Nc2ncnc3ccc(NC(=O)Nc4ccc(Cl)c(Cl)c4)cc23)cc1OC | 0.25 (≈ 0.516 µM) | IC50 (Plasmodium falciparum [1]): 0.0807 µg/mL (≈ 0.167 µM); Activity [5]: 41%; Activity [4]: 14%; Ratio CC50/IC50 [3]: 74.5
32 | O=C(Nc1cc(Cl)cc(Cl)c1)Nc1ccc2ncnc(Nc3cccc(C(F)(F)F)c3)c2c1 | 10 (≈ 20.3 µM) | –
33 | COc1ccc(Nc2ncnc3ccc(NC(=O)Nc4cccc(C#N)c4)cc23)cc1 | 2 (≈ 4.87 µM) | –
34 | COc1ccc(Nc2ncnc3ccc(NC(=O)Nc4ccc(C(C)=O)cc4)cc23)cc1 | 2 (≈ 4.68 µM) | –
35 | O=C(Nc1cc(Cl)cc(Cl)c1)Nc1ccc2ncnc(Nc3cccc(F)c3)c2c1 | > 10 | –
36 | COc1ccc(Nc2ncnc3ccc(NC(=O)Nc4ccc(Br)cc4)cc23)cc1 | 1 (≈ 2.15 µM) | –
37 | O=C(Nc1ccc(Cl)c(C(F)(F)F)c1)Nc1ccc2ncnc(Nc3cccc(F)c3)c2c1 | 0.5 (≈ 1.05 µM) | Activity [5]: 22%; Activity [4]: 14.5%
38 | COc1ccc(Nc2ncnc3ccc(NC(=O)Nc4cc(Cl)cc(Cl)c4)cc23)cc1OC | 0.25 (≈ 0.516 µM) | IC50 (Plasmodium falciparum [1]): 0.0832 µg/mL (≈ 0.172 µM); Activity [5]: 23.7%; Activity [4]: 10.75%; Ratio CC50/IC50 [3]: 36.1
39 | Cc1ccc(NC(=O)Nc2ccc3ncnc(Nc4ccccc4)c3c2)cc1Cl | 1 (≈ 2.48 µM) | –
40 | Cc1ccc(Nc2ncnc3ccc(NC(=O)Nc4ccc(Br)cc4)cc23)cc1 | 1 (≈ 2.23 µM) | –
41 | COc1ccc(Nc2ncnc3ccc(NC(=O)Nc4cccc(C(C)=O)c4)cc23)cc1OC | 10 (≈ 21.9 µM) | –
42 | Cc1ccc(NC(=O)Nc2ccc3ncnc(Nc4ccc(F)cc4)c3c2)cc1Cl | 0.5 (≈ 1.19 µM) | Activity (Plasmodium yoelii): 2.8%; Activity [4]: 4.06%

Row | Compound | MIC (Plasmodium falciparum [2]) [µg/mL] | other results
43 | N#Cc1cccc(NC(=O)Nc2ccc3ncnc(Nc4cccc(C(F)(F)F)c4)c3c2)c1 | 1 (≈ 2.23 µM) | –
44 | COc1ccc(Nc2ncnc3ccc(NC(=O)Nc4cccc(C#N)c4)cc23)cc1OC | 0.5 (≈ 1.14 µM) | Activity [5]: 13.9%; Activity [4]: 23.2%
45 | O=C(Nc1ccc(Br)cc1)Nc1ccc2ncnc(Nc3cccc(C(F)(F)F)c3)c2c1 | 2 (≈ 3.98 µM) | Activity (Mus musculus): Toxic; Activity [5]: 50.4%
46 | CC(=O)c1cccc(NC(=O)Nc2ccc3ncnc(Nc4ccc(C)cc4)c3c2)c1 | 2 (≈ 4.86 µM) | –
47 | COc1ccc(Nc2ncnc3ccc(NC(=O)Nc4ccc(Cl)cc4)cc23)cc1 | 0.25 (≈ 0.595 µM) | IC50 (Plasmodium falciparum [1]): 0.094 µg/mL (≈ 0.224 µM); Ratio CC50/IC50 [3]: 435.1
48 | O=C(Nc1ccc(Cl)c(Cl)c1)Nc1ccc2ncnc(Nc3cccc(Cl)c3)c2c1 | 0.5 (≈ 1.09 µM) | –
49 | O=C(Nc1ccc(Br)cc1)Nc1ccc2ncnc(Nc3cccc(Cl)c3)c2c1 | 1 (≈ 2.13 µM) | –
50 | COc1cccc(Nc2ncnc3ccc(NC(=O)Nc4cccc(C(C)=O)c4)cc23)c1 | 10 (≈ 23.4 µM) | –
51 | N#Cc1cccc(NC(=O)Nc2ccc3ncnc(Nc4cccc(F)c4)c3c2)c1 | 0.5 (≈ 1.26 µM) | Activity (Mus musculus): Toxic; Activity [5]: 46.4%
52 | O=C(Nc1ccc(Cl)cc1)Nc1ccc2ncnc(Nc3ccc(Cl)cc3)c2c1 | 0.5 (≈ 1.18 µM) | –
53 | O=C(Nc1ccc(Cl)cc1)Nc1ccc2ncnc(Nc3cccc(C(F)(F)F)c3)c2c1 | 0.25 (≈ 0.546 µM) | IC50 (Plasmodium falciparum [1]): 0.0674 µg/mL (≈ 0.147 µM); Ratio CC50/IC50 [3]: 35.9
54 | O=C(Nc1ccc(Br)cc1)Nc1ccc2ncnc(Nc3ccc(Cl)cc3)c2c1 | 1 (≈ 2.13 µM) | –
55 | COc1ccc(Nc2ncnc3ccc(NC(=O)Nc4ccc(C(C)=O)cc4)cc23)cc1OC | 10 (≈ 21.9 µM) | –
56 | Cc1ccc(NC(=O)Nc2ccc3ncnc(Nc4ccc(Cl)cc4)c3c2)cc1Cl | 1 (≈ 2.28 µM) | –
57 | COc1ccc(Nc2ncnc3ccc(NC(=O)Nc4ccc(Cl)c(C(F)(F)F)c4)cc23)cc1OC | 0.25 (≈ 0.483 µM) | IC50 (Plasmodium falciparum [1]): 0.0182 µg/mL (≈ 0.0351 µM); Activity [6]: 99%; Activity [5]: 0%; Activity [4]: 0.49%; Ratio CC50/IC50 [3]: 345.8
58 | O=C(Nc1ccc(Br)cc1)Nc1ccc2ncnc(Nc3ccc(F)cc3)c2c1 | 10 (≈ 22.1 µM) | –
59 | CC(=O)c1ccc(NC(=O)Nc2ccc3ncnc(Nc4ccc(C)cc4)c3c2)cc1 | 2 (≈ 4.86 µM) | –
60 | O=C(Nc1ccc(Cl)c(Cl)c1)Nc1ccc2ncnc(Nc3cccc(C(F)(F)F)c3)c2c1 | 0.25 (≈ 0.508 µM) | IC50 (Plasmodium falciparum [1]): 0.013 µg/mL (≈ 0.0264 µM); Ratio CC50/IC50 [3]: 69
61 | COc1cccc(Nc2ncnc3ccc(NC(=O)Nc4ccc(Cl)cc4)cc23)c1 | 0.25 (≈ 0.595 µM) | IC50 (Plasmodium falciparum [1]): 0.159 µg/mL (≈ 0.377 µM); Ratio CC50/IC50 [3]: 378.9
62 | O=C(Nc1ccc(Cl)c(Cl)c1)Nc1ccc2ncnc(Nc3ccc(Cl)cc3)c2c1 | 0.5 (≈ 1.09 µM) | –
63 | COc1ccc(Nc2ncnc3ccc(NC(=O)Nc4ccc(Cl)c(Cl)c4)cc23)cc1 | 2 (≈ 4.4 µM) | –
